From ChEMBL document CHEMBL4261521, “Synthesis of benzo[d]thiazole-hydrazone analogues: molecular docking and SAR studies of potential H+/K+ ATPase inhibitors and anti-inflammatory agents” (Medchemcomm, 2017)
≈ marks a conversion by molar mass, not a printed value.

Key:
[1] = test system: Erythrocyte; test: Anti-inflammatory activity in human RBC assessed as inhibition of hypotonic solution-induced hemolysis after 10 mins by spectrophotometric method; type: functional, cell-based
Procedure, shortened: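 Heparinized blood from one healthy donor (no NSAIDs for 2 weeks), washed in 0.9% saline, made into 40% (v/v) RBC stock in 10 mM sodium phosphate/154 mM NaCl, pH 7.4. Stock mixed with hypotonic buffer (50 mM NaCl, 10 mM phosphate, pH 7.4) plus sample at 20–100 μg mL–1. Incubated at room temperature, centrifuged, supernatant absorbance at 540 nm, % haemolysis inhibition versus blank.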

[2] = Inhibition of H+/K+-ATPase in sheep stomach parietal cells assessed as reduction in inorganic phosphate liberation using ATP as substrate measured after 10 to 15 mins; details: Ovis aries
Procedure, shortened: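 Enzyme came from sheep fundic mucosal scrapings, homogenized in sucrose/EGTA/Hepes-Tris buffer pH 7.4, then subcellular fractionation. Basal medium: 2 mmol L–1 ATP, 50 mmol L–1 Tris-HCl pH 7.5, with K+ and HCO3 stimulation. Reaction started with ATP, run at 37 °C and stopped with cold 20% TCA. Released Pi read by Fiske–Subbarow at 660 nm. Values are means of three determinations.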

| SMILES | IC50 [2] [µg/mL] | IC50 [1] [µg/mL] |
| --- | --- | --- |
| Cc1cccc2nc(N/N=C\c3ccc(Br)cc3Br)sc12 | 66.1 (≈ 156 µM) | 10.1 (≈ 23.8 µM) |
| Cc1cccc2nc(N/N=C\c3cc(O)c(O)c(O)c3)sc12 | 8.99 (≈ 28.5 µM) | 68.6 (≈ 217 µM) |
| CCCCCC/C=N/Nc1nc2cccc(C)c2s1 | 72.1 (≈ 262 µM) | 82.2 (≈ 298 µM) |
| Cc1cccc2nc(N/N=C/c3cccs3)sc12 | 30.4 (≈ 111 µM) | 28.7 (≈ 105 µM) |
| Cc1cccc2nc(N/N=C\c3ccc(Cl)cc3Cl)sc12 | 68.9 (≈ 205 µM) | 18.2 (≈ 54 µM) |
| Cc1cccc2nc(N/N=C\c3ccc(F)cc3F)sc12 | 70.6 (≈ 233 µM) | 16.1 (≈ 53.2 µM) |
| COc1ccc2c(c1)c(CC(=O)O)c(C)n2C(=O)c1ccc(Cl)cc1 [INDOMETHACIN] |  | 40 (≈ 112 µM) |
| COc1cc(/C=N\Nc2nc3cccc(C)c3s2)cc(OC)c1OC | 12.8 (≈ 35.7 µM) | 74.6 (≈ 209 µM) |
| Cc1cccc2nc(N/N=C\c3ccc([N+](=O)[O-])cc3[N+](=O)[O-])sc12 | 80.6 (≈ 226 µM) | 12.7 (≈ 35.7 µM) |
| Cc1cccc2nc(N/N=C/c3ccco3)sc12 | 38.3 (≈ 149 µM) | 50.1 (≈ 195 µM) |
| COc1ccc2[nH]c([S+]([O-])Cc3ncc(C)c(OC)c3C)nc2c1 (configuration not stated) [OMEPRAZOLE] | 46.1 (≈ 134 µM) |  |
| CC/C=N/Nc1nc2cccc(C)c2s1 | 80.2 (≈ 366 µM) | 78.5 (≈ 358 µM) |
| COc1cc(/C=N\Nc2nc3cccc(C)c3s2)cc(Br)c1O | 42.1 (≈ 107 µM) | 56.4 (≈ 144 µM) |
| Cc1cccc2nc(N/N=C\c3ccc(O)cc3O)sc12 | 14.1 (≈ 47.2 µM) | 58.2 (≈ 194 µM) |
| Cc1cccc2nc(N/N=C/CC(C)C)sc12 | 82.2 (≈ 332 µM) | 90.7 (≈ 367 µM) |

Now from value to molecule, other results behind:

| IC50 [2] [µg/mL] | SMILES | IC50 [1] [µg/mL] |
| --- | --- | --- |
| 66.1 (≈ 232 µM) | Cc1cccc2nc(N/N=C\c3ccc(F)cc3)sc12 | 32.1 (≈ 113 µM) |
| 68.2 (≈ 226 µM) | Cc1cccc2nc(N/N=C\c3ccc(Cl)cc3)sc12 | 28.7 (≈ 95.2 µM) |
| 20.4 (≈ 62.2 µM) | COc1ccc(/C=N\Nc2nc3cccc(C)c3s2)c(OC)c1 | 68.1 (≈ 208 µM) |
| 48.1 (≈ 133 µM) | Cc1cccc2nc(N/N=C\c3ccc(O)c(Br)c3)sc12 | 52.4 (≈ 145 µM) |
| 54.4 (≈ 145 µM) | COc1ccc(/C=N\Nc2nc3cccc(C)c3s2)cc1Br | 58.6 (≈ 156 µM) |
| 40.2 (≈ 150 µM) | Cc1cccc2nc(N/N=C\c3ccncc3)sc12 | 54.2 (≈ 202 µM) |
| 30.4 (≈ 102 µM) | COc1ccc(/C=N\Nc2nc3cccc(C)c3s2)cc1 | 72.7 (≈ 244 µM) |
| 60.1 (≈ 174 µM) | Cc1cccc2nc(N/N=C\c3ccc(Br)cc3)sc12 | 20.1 (≈ 58 µM) |
| 84.1 (≈ 315 µM) | Cc1cccc2nc(N/N=C\c3ccccc3)sc12 | 80.1 (≈ 300 µM) |
| 42.9 (≈ 106 µM) | COc1cc(/C=N\Nc2nc3cccc(C)c3s2)ccc1OCc1ccccc1 | 66.2 (≈ 164 µM) |
| 34.2 (≈ 121 µM) | Cc1ccc(/C=N\Nc2nc3cccc(C)c3s2)cc1 | 54.3 (≈ 193 µM) |
| 28.1 (≈ 91.8 µM) | Cc1cccc2nc(N/N=C/c3cc4ccccc4[nH]3)sc12 | 30.2 (≈ 98.5 µM) |
| 72.2 (≈ 231 µM) | Cc1cccc2nc(N/N=C\c3ccc([N+](=O)[O-])cc3)sc12 | 24.1 (≈ 77.1 µM) |
| 26.2 (≈ 83.6 µM) | COc1ccc(/C=N\Nc2nc3cccc(C)c3s2)cc1O | 56.2 (≈ 179 µM) |
| 56.4 (≈ 157 µM) | Cc1cccc2nc(N/N=C\c3ccc(Oc4ccccc4)cc3)sc12 | 60.9 (≈ 169 µM) |
| 26.3 (≈ 92.9 µM) | Cc1cccc2nc(N/N=C\c3ccc(O)cc3)sc12 | 60 (≈ 212 µM) |
| 42.6 (≈ 166 µM) | Cc1cccc2nc(N/N=C/c3ccc[nH]3)sc12 | 46.2 (≈ 180 µM) |
